Source: ChEMBL document CHEMBL3758103, “Anti-herpetic and anti-dengue activity of abietane ferruginol analogues synthesized from (+)-dehydroabietylamine” (Eur J Med Chem, 2016)
In brackets after ≈: the same amount, converted by molar mass. Activity calls are given as the source filed them. No cut-off for these calls is given here.

Experiments:
Fusarium oxysporum = test: Antifungal activity against Fusarium oxysporum ATCC 48112 assessed as microbial growth inhibition after 48 hrs by microdilution assay; format: functional, organism-based
How it was run: (§1)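 Broth microdilution under CLSI M38-A with modifications, in duplicate, at final compound concentrations of 50–3.125 μg/mL. […] Values are the geometric mean of duplicate tests in three assays. Assay DMSO was 0.05%.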

Human alphaherpesvirus 2 [1] = test: Antiviral activity against HHV-2 VR-734-G infected in African green monkey Vero cells assessed as reduction in plaque formation administered simultaneously with virus for 1 hr measured after 72 hrs by crystal violet staining technique; format: functional, organism-based
How it was run: (§2)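 Plaque reduction on Vero monolayers (2.5 × 10^4 cells/well) infected with 100 PFU/well. Pre-infection arm: virus–compound mixture added for 1 h at 37 °C, PBS wash, then CMC overlay. Post-infection arm: virus adsorbed 1 h, washed, then compound given in CMC. CMC was 1% for HHV-1, 0.75% for HHV-2 and 2% for DENV-2. Plates ran 72 h (HHV) or 8 days (DENV-2) before crystal violet staining. EC50 came from linear regression over ≥4 dilutions in quadruplicate.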

[2] = Selectivity index, ratio of IC50 for African green monkey vero cells to EC50 for HHV-2 compound administered post viral infection
How it was run: (§3)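 Antiviral SI calculated as Vero IC50 divided by the post-infection plaque-reduction EC50 for each virus on Vero cells.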

dengue virus type 2 [3] = test: Antiviral activity against DENV-2 New guinea infected in African green monkey Vero cells assessed as reduction in plaque formation administered post viral infection after 8 days by crystal violet staining technique; format: functional, organism-based; settings: 192 h; how it was run: as §2
Human alphaherpesvirus 2 [4] = test: Antiviral activity against HHV-2 VR-734-G infected in African green monkey Vero cells assessed as maximal non toxic concentration causing reduction of viral titer after 72 hrs by crystal violet staining assay; format: functional
How it was run: (§4)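 End-point titration on Vero monolayers (2.0 × 10^4 cells/well, ≥80% confluent) with 10 TCID50 virus. Virus–compound mixtures (6.25–50 μg/mL) in DMEM/2% FBS with CMC (1% for HHV-1, 0.5% for HHV-2) were held 15 min at room temperature. Incubation was 48 h (HHV-1) or 72 h (HHV-2) at 37 °C, then formaldehyde/crystal violet staining and plaque counting. Read-out is the viral titer reduction factor. Two experiments in quadruplicate.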

dengue virus type 2 [5] = test: Antiviral activity against DENV-2 New guinea infected in African green monkey Vero cells assessed as viral plaque size reduction at 3.6 uM after 8 days by crystal violet staining based inverted microscopic analysis relative to control; format: functional; design: scale not given: the % may be the effect or the level left
How it was run: (§5)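 Vero cells (2.5 × 10^4/well) infected with 100 PFU/well, with compound in CMC added 2 h after infection. Incubation was 72 h for HHV strains and 8 days for DENV-2, then formaldehyde/crystal violet staining. Twenty plaques per concentration per well were imaged and their areas […] measured against mock-treated controls. Two experiments in duplicate.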

Human alphaherpesvirus 1 [6] = test: Antiviral activity against HHV-1 CDC Atlanta infected in African green monkey Vero cells assessed as reduction in plaque formation administered post viral infection after 72 hrs by crystal violet staining technique; format: functional, organism-based; how it was run: as §2
dengue virus type 2 [7] = test: Antiviral activity against DENV-2 New guinea infected in African green monkey Vero cells assessed as inhibition of virus-induced cytopathic effect after 3 days by crystal violet staining based inverted microscopic analysis relative to control; format: functional, organism-based
[8] = Cytotoxicity against human U937 cells assessed as cell growth inhibition after 48 hrs by MTT assay; format: functional, cell-based; settings: U-937, 48 h
How it was run: (§6)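 MTT assay. Vero and HeLa cells plated at 2.0 × 10^4/well and preincubated 24 h; Jurkat and U937 plated at 3.0 × 10^4/well. Compounds were applied 48 h at 37 °C, 5% CO2, with 0.05% DMSO. Absorbance read at 570 nm and IC50 taken by linear regression. Values are the geometric mean of two experiments in quadruplicate.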

Aspergillus terreus = test: Antifungal activity against Aspergillus terreus CDC 317 assessed as microbial growth inhibition by microdilution assay; format: functional, organism-based; how it was run: as §1
Human alphaherpesvirus 1 [9] = test: Antiviral activity against HHV1 CDC Atlanta infected in African green monkey Vero cells assessed as reduction of viral titer at maximal non-toxic concentration after 48 hrs by crystal violet staining assay relative to control; format: functional; how it was run: as §4
Human alphaherpesvirus 1 [10] = test: Antiviral activity against HHV-1 CDC Atlanta infected in African green monkey Vero cells assessed as viral plaque size reduction at 29 uM after 72 hrs by crystal violet staining based inverted microscopic analysis relative to control; format: functional; design: scale not given: the % may be the effect or the level left; how it was run: as §5
Human alphaherpesvirus 1 [11] = test: Antiviral activity against HHV-1 CDC Atlanta infected in African green monkey Vero cells assessed as reduction in plaque formation administered simultaneously with virus for 1 hr measured after 72 hrs by crystal violet staining technique; format: functional, organism-based; how it was run: as §2
Candida albicans = test: Antifungal activity against Candida albicans […] assessed as microbial growth inhibition after 24 hrs by microdilution assay; format: functional, organism-based
How it was run: (§7)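 Yeast microdilution by the AFST-EUCAST method at an inoculum of 1–5 × 10^5 CFU/mL, final compound concentrations 50–3.125 μg/mL, in duplicate. MIC is the lowest concentration giving 90% growth reduction after 24 h at 35 °C. Untreated inoculum served as negative control. Values are the geometric mean of duplicate tests in three assays.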

Human alphaherpesvirus 1 [12] = test: Antiviral activity against HHV-1 CDC Atlanta infected in African green monkey Vero cells assessed as maximal non toxic concentration causing reduction of viral titer after 48 hrs by crystal violet staining assay; format: functional; how it was run: as §4
Vero [13] = test: Cytotoxicity against African green monkey Vero cells assessed as inhibition of cell proliferation after 72 hrs; format: cell-based; settings: Chlorocebus sabaeus
Aspergillus flavus = test: Antifungal activity against Aspergillus flavus ATCC 204304 assessed as microbial growth inhibition by microdilution assay; format: functional, organism-based; how it was run: as §1
HeLa [14] = test: Cytotoxicity against human HeLa cells assessed as cell growth inhibition after 48 hrs by MTT assay; format: functional, cell-based; how it was run: as §6
Vero [15] = test: Cytotoxicity against African green monkey Vero cells assessed as inhibition of cell proliferation after 8 days; format: cell-based; settings: Chlorocebus sabaeus, 192 h
Human alphaherpesvirus 1 [16] = test: Antiviral activity against acyclovir-resistant HHV-1 29R infected in African green monkey Vero cells assessed as viral plaque size reduction at 29 uM after 72 hrs by crystal violet staining based inverted microscopic analysis relative to control; format: functional; design: scale not given: the % may be the effect or the level left; how it was run: as §5
dengue virus type 2 [17] = test: Antiviral activity against DENV-2 New guinea infected in African green monkey Vero cells assessed as reduction in plaque formation administered simultaneously with virus for 1 hr measured after 8 days by crystal violet staining technique; format: functional, organism-based; how it was run: as §2
Aspergillus fumigatus = test: Antifungal activity against Aspergillus fumigatus ATCC 204305 assessed as microbial growth inhibition by microdilution assay; format: functional, organism-based; how it was run: as §1
Candida tropicalis = test: Antifungal activity against Candida tropicalis ATCC 200956 assessed as microbial growth inhibition after 24 hrs by microdilution assay; format: functional, organism-based; how it was run: as §7
Candida parapsilosis = test: Antifungal activity against Candida parapsilosis ATCC 22019 assessed as microbial growth inhibition after 24 hrs by microdilution assay; format: functional, organism-based; how it was run: as §7
Human alphaherpesvirus 2 [18] = test: Antiviral activity against HHV-2 VR-734-G infected in African green monkey Vero cells assessed as reduction in plaque formation administered post viral infection after 72 hrs by crystal violet staining technique; format: functional, organism-based; settings: Human alphaherpesvirus 2, VR-734-G; how it was run: as §2
Jurkat [19] = test: Cytotoxicity against human Jurkat cells assessed as cell growth inhibition after 48 hrs by MTT assay; format: functional, cell-based; how it was run: as §6
Human alphaherpesvirus 2 [20] = test: Antiviral activity against HHV-2 VR-734-G infected in African green monkey Vero cells assessed as reduction of viral titer at maximal non-toxic concentration after 72 hrs by crystal violet staining assay relative to control; format: functional; how it was run: as §4
[21] = Selectivity index, ratio of IC50 for African green monkey vero cells to EC50 for DENV-2 compound administered post viral infection; how it was run: as §3
Vero [22] = test: Cytotoxicity against African green monkey Vero cells assessed as cell growth inhibition after 48 hrs by MTT assay; format: cell-based; settings: Chlorocebus sabaeus; how it was run: as §6
Trichophyton rubrum = test: Antifungal activity against Trichophyton rubrum ATCC 28188 assessed as microbial growth inhibition after 6 days by microdilution assay; format: functional; settings: ATCC 28188, 144 h; how it was run: as §1
[23] = test system: Trichophyton mentagrophytes; test: Antifungal activity against Trichophyton mentagrophytes ATCC 24198 assessed as microbial growth inhibition after 6 days by microdilution assay; format: functional; settings: ATCC 24198, 144 h; how it was run: as §1
[24] = Selectivity index, ratio of IC50 for African green monkey vero cells to EC50 for HHV-1 compound administered post viral infection; how it was run: as §3
HeLa [25] = test: Selectivity index, ratio of IC50 for African green monkey Vero cells to IC50 for human HeLa cells; format: functional
How it was run: (§8)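 SI calculated as Vero IC50 divided by HeLa, Jurkat or U937 IC50, all from the 48 h MTT assay.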

Jurkat [26] = test: Selectivity index, ratio of IC50 for African green monkey Vero cells to IC50 for human Jurkat cells; format: functional; how it was run: as §8
Human alphaherpesvirus 2 [27] = test: Antiviral activity against HHV-2 VR-734-G infected in African green monkey Vero cells assessed as viral plaque size reduction at 20.8 uM after 72 hrs by crystal violet staining based inverted microscopic analysis relative to control; format: functional; design: scale not given: the % may be the effect or the level left; how it was run: as §5
Vero [28] = test: Selectivity index, ratio of IC50 for African green monkey Vero cells to IC50 for human U937 cells; format: functional; how it was run: as §8
dengue virus type 2 [29] = test: Antiviral activity against DENV-2 New guinea infected in African green monkey Vero cells assessed as maximal non toxic concentration causing inhibition of virus-induced cytopathic effect after 3 days by crystal violet staining based inverted microscopic analysis; format: functional

| Compound | Activity (Fusarium oxysporum) | EC50 (Human alphaherpesvirus 2 [1]) | Ratio IC50/EC50 [2] | EC50 (dengue virus type 2 [3]) | MNTD (Human alphaherpesvirus 2 [4]) | Activity (dengue virus type 2 [7]) | IC50 [8] | Activity (Aspergillus terreus) | fold change (FC) (Human alphaherpesvirus 1 [9]) | EC50 (Human alphaherpesvirus 1 [11]) | Activity (Candida albicans) | MNTD (Human alphaherpesvirus 1 [12]) | IC50 (Vero [13]) | Activity (Aspergillus flavus) | IC50 (HeLa [14]) | IC50 (Vero [15]) | EC50 (dengue virus type 2 [17]) | Activity (Aspergillus fumigatus) | Activity (Candida tropicalis) | Activity (Candida parapsilosis) | further results |
| --- | --- | --- | --- | --- | --- | --- | --- | --- | --- | --- | --- | --- | --- | --- | --- | --- | --- | --- | --- | --- | --- |
| CC(C)c1cc2c(cc1O)[C@@]1(C)CCC[C@@](C)(CN3C(=O)c4ccccc4C3=O)[C@@H]1CC2 | inactive | Not Active | 10 | 1.4 µM | 29 µM | Active | > 50 µM | inactive | 100 | Not Active | inactive | 14.5 µM | 191 µM | inactive | > 50 µM | 80.8 µM | Not Active | inactive | inactive | inactive | Activity (dengue virus type 2 [5]): 77.9%; EC50 (Human alphaherpesvirus 1 [6]; vero): Not Active; Activity (Human alphaherpesvirus 1 [10]): 93.7%; Activity (Human alphaherpesvirus 1 [16]): 87.1%; EC50 (Human alphaherpesvirus 2 [18]): 19.2 µM; IC50 (Jurkat [19]): > 50 µM; fold change (FC) (Human alphaherpesvirus 2 [20]): 1000; Ratio IC50/EC50 [21]: 57.7 |
| CC(C)c1cc2c(cc1O)[C@@]1(C)CCC[C@@](C)(C=O)[C@@H]1CC2 [18-OXOFERRUGINOL] | inactive | Not Active | 5.9 | 5 µM | 41.7 µM | Active | 33.2 µM | inactive | inactive | Not Active | inactive | inactive | 97.8 µM | inactive | 60 µM | 52.2 µM | Not Active | inactive | inactive | inactive | IC50 (Vero [22]): 90.8 µM; EC50 (Human alphaherpesvirus 1 [6]; Human alphaherpesvirus 1, CDC Atlanta, Vero, 72 h, read-out: EC50): 19.6 µM; MIC80 (Trichophyton rubrum): 41.7 µM (≈ 12.5 µg/mL); MIC80 [23]: 83.3 µM (≈ 25 µg/mL); Ratio IC50/EC50 [24]: 4.9; Ratio IC50 (HeLa [25]): 1.5; Ratio IC50 (Jurkat [26]): 4.2; Activity (Human alphaherpesvirus 2 [27]): 68.2%; Ratio IC50 (Vero [28]): 2.7; EC50 (Human alphaherpesvirus 2 [18]): 16.6 µM; IC50 (Jurkat [19]): 21.6 µM; fold change (FC) (Human alphaherpesvirus 2 [20]): 1000; Ratio IC50/EC50 [21]: 10.4 |
| NC(=O)c1ncn([C@@H]2O[C@H](CO)[C@@H](O)[C@H]2O)n1 [RIBAVIRIN] |  |  |  | 13.5 µM |  | Active |  |  |  |  |  |  |  |  |  |  |  |  |  |  | MNTD (dengue virus type 2 [29]): 123 µM |
